Results taken from ChEMBL document CHEMBL4414574, “Structure-Based Discovery and Development of a Series of Potent and Selective Bromodomain and Extra-Terminal Protein Inhibitors” (J Med Chem, 2019).
Calls of active or inactive are those of the source. The rule behind the calls is not given here.

Experiments:
[1] = molecular target: Bromodomain and WD repeat-containing protein 1 (Homo sapiens) (UniProt Q9NSI6); assay: Binding affinity to human partial length BRWD1 (A1310 to E1430 residues) expressed in Escherichia coli BL21 cells assessed as residual binding level at 1 uM measured after 1 hr by quantitative PCR based BROMOscan assay relative to control
Bromodomain and WD repeat-containing protein 1 (Homo sapiens), sequence (Q9NSI6 whole entry, the tested form may be a part): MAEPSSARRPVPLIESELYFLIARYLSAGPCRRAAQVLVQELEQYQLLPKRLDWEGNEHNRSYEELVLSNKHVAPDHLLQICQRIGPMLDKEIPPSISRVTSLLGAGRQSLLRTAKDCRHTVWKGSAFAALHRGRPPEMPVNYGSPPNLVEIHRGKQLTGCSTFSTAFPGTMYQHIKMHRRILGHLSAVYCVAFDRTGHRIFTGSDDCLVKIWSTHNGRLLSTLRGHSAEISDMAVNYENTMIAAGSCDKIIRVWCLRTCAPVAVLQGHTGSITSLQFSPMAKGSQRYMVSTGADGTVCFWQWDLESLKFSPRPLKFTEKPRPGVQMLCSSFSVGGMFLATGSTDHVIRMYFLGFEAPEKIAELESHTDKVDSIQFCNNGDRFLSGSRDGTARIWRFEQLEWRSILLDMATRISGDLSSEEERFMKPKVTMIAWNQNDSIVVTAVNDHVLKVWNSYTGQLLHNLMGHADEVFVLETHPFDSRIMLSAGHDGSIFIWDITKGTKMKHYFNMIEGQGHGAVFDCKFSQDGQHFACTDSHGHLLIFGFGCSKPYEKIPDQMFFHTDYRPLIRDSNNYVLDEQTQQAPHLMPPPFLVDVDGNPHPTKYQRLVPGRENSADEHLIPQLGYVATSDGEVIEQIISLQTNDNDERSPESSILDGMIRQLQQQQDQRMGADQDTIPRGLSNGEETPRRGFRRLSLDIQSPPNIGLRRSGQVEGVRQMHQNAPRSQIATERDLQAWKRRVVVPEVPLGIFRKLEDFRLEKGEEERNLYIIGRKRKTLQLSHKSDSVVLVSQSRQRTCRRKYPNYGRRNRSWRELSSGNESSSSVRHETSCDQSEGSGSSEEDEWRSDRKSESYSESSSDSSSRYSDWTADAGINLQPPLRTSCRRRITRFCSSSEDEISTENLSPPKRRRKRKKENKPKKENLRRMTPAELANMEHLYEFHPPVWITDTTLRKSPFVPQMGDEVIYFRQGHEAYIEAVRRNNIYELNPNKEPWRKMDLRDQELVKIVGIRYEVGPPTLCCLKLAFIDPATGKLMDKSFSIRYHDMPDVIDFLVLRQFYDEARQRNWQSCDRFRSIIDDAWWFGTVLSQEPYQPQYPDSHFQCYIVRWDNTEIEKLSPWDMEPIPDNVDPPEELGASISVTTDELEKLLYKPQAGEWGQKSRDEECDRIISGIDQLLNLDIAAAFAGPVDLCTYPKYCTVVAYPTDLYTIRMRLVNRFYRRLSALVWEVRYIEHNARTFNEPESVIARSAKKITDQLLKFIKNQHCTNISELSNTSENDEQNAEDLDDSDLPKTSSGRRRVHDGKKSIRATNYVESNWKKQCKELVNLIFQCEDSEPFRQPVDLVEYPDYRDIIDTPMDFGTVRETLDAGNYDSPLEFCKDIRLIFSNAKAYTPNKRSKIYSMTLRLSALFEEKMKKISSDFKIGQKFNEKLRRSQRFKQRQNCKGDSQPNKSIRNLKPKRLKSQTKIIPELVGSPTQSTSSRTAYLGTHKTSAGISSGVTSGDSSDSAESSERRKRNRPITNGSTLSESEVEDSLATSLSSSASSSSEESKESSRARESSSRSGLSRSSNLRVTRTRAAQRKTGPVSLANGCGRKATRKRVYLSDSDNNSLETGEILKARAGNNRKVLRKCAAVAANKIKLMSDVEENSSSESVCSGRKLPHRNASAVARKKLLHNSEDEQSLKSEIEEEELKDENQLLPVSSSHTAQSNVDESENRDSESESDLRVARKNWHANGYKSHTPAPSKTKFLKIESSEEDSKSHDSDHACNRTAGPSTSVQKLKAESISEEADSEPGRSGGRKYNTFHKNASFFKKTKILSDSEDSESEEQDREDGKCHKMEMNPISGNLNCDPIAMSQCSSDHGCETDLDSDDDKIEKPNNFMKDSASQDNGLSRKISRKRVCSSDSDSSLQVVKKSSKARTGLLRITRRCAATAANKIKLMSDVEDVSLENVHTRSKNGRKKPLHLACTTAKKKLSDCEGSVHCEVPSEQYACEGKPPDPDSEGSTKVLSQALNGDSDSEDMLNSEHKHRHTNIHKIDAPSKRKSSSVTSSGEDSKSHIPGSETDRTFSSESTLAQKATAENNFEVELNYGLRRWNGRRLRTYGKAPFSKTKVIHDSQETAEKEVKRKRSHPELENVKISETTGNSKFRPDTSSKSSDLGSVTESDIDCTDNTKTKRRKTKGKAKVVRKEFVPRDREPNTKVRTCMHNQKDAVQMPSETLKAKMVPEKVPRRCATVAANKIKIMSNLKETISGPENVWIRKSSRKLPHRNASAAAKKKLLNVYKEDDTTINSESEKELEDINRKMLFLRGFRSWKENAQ
In short: (§1)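 A BROMOScan competition-binding panel of 32 bromodomains was run at a single 1 μM compound concentration. Results are primary-screen 'Percent Control', where lower values indicate stronger binding.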

[2] = molecular target: Bromodomain-containing protein 9 (Homo sapiens) (UniProt Q9H8M2); assay: Binding affinity to human partial length BRD9 (R130 to V259 residues) expressed in Escherichia coli BL21 cells assessed as residual binding level at 1 uM measured after 1 hr by quantitative PCR based BROMOscan assay relative to control; in short: as §1
A549 = assay: Antiproliferative activity against human A549 cells after 72 hrs by CCK8 or SRB assay; assay type: functional, cell-based
[3] = Cmax in ICR mouse at 10 mg/kg, po administered via gavage measured after 0.25 to 24 hrs by UPLC/MS analysis; assay type: ADME, organism-based; design: dose 10 mg/kg, route oral; details: in vivo
In short: (§2)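 Male ICR mice dosed orally in 1% DMSO/0.5% HPMC vehicle; plasma or brain drug levels used to derive Tmax, Cmax, AUC0-t, AUC0-inf and T1/2.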

MV4-11 [4] = assay: Induction of apoptosis in human MV4-11 cells after 24 hrs by Annexin V staining based assay; assay type: functional, cell-based
CYP3A4 = CYP3A4 (Homo sapiens, UniProt P08684); assay: Reversible inhibition of CYP3A4 in human liver microsomes at 10 uM using midazolam or testosterone as substrate preincubated for 5 mins followed by NADPH addition and measured after 20 mins relative to control; assay type: ADME; details: probe midazolam or testosterone
In short: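 Human liver microsomes 0.2 mg/mL, 100 mM phosphate pH 7.4, 10 μM test compound, probe cocktail (10 μM midazolam, 100 μM testosterone, 10 μM dextromethorphan, 20 μM diclofenac, 100 μM phenacetin, 100 μM mephenytoin); organic solvent <1%; 5 min preincubation at 37 °C, started with NADPH-generating system, 20 min reaction; metabolite formation expressed relative to PBS control.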

[5] = molecular target: Bromodomain-containing protein 3 (Homo sapiens) (UniProt Q15059); assay: Binding affinity to human partial length BRD3 bromodomain 1 (P24 to E144 residues) expressed in Escherichia coli BL21 cells assessed as residual binding level at 1 uM measured after 1 hr by quantitative PCR based BROMOscan assay relative to control; in short: as §1
[6] = AUC (0 to t) in ICR mouse plasma at 100 mg/kg, po administered via gavage measured after 0.25 to 24 hrs by UPLC/MS analysis; assay type: ADME, organism-based; design: time upper 24 hr, dose 100 mg/kg, time lower 0.25 hr, route oral
In short: (§3)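 Male ICR mice were dosed orally in 1% DMSO/0.5% HPMC vehicle. Plasma (and brain, where stated) concentrations gave Tmax, Cmax, T1/2, AUC0-t and AUC0-inf.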

RKO = assay: Induction of cell cycle arrest in human RKO cells assessed as increase in accumulation at G1 phase at 100 nM after 24 hrs by propidium iodide staining based flow cytometric analysis; assay type: functional
[7] = Half life in dog plasma at 3 mg/kg, po; assay type: ADME, organism-based, Canis lupus familiaris
[8] = Toxicity in Balb/c nude mouse xenografted with human MV4-11 cells assessed as effect on mouse survival at 10 to 50 mg/kg, administered once daily; assay type: organism-based; details: in vivo
[9] = molecular target: T1, Bromodomain-containing protein 4 (Homo sapiens, UniProt O60885); assay: Binding affinity to human partial length BRD4 bromodomain 1 long isoform (N44 to E168 residues) expressed in Escherichia coli BL21 cells assessed as residual binding level at 1 uM measured after 1 hr by quantitative PCR based BROMOscan assay relative to control; in short: as §1
[10] = AUC (0 to t) in ICR mouse at 10 mg/kg, po administered via gavage measured after 0.25 to 24 hrs by UPLC/MS analysis; assay type: ADME, organism-based; design: time 0.25-24 hr, dose 10 mg/kg, route oral; details: in vivo; in short: as §3
[11] = molecular target: T1, Bromodomain-containing protein 4; assay: Inhibition of BRD4 bromodomain 1 (unknown origin)
In short: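 BRD4 BD1 (His6-tagged, E. coli BL21(DE3)-expressed, Ni-NTA purified) at 10 nM with 5 nM FITC-labelled (+)-JQ1 tracer; 50 mM HEPES pH 7.4, 150 mM NaCl, 0.5 mM CHAPS, DMSO 2‰ final; graded inhibitor; 4 h dark equilibration at room temperature; fluorescence anisotropy read (ex 485/em 530 nm). IC50 from two independent experiments in duplicate, mean ± SEM.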

[12] = Tmax in dog plasma at 3 mg/kg, po; assay type: ADME, organism-based, Canis lupus familiaris
In short: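 Oral dosing in 1% DMSO/0.5% HPMC vehicle (dog 3 mg/kg; rat 10 mg/kg); plasma drug levels measured.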

[13] = molecular target: T1, Bromodomain-containing protein 4; assay: Inhibition of BRD4 bromodomain 2 (unknown origin)
[14] = molecular target: Serine/threonine-protein kinase PLK1 (Homo sapiens) (UniProt P53350); assay: Inhibition of full-length recombinant human His-tagged PLK1 expressed in baculovirus expression system at 10 uM using Ser/Thr 16 Peptide as substrate after 60 mins by Z-LYTE assay relative to control
Serine/threonine-protein kinase PLK1 (Homo sapiens), sequence (P53350 whole entry, the tested form may be a part, canonical isoform): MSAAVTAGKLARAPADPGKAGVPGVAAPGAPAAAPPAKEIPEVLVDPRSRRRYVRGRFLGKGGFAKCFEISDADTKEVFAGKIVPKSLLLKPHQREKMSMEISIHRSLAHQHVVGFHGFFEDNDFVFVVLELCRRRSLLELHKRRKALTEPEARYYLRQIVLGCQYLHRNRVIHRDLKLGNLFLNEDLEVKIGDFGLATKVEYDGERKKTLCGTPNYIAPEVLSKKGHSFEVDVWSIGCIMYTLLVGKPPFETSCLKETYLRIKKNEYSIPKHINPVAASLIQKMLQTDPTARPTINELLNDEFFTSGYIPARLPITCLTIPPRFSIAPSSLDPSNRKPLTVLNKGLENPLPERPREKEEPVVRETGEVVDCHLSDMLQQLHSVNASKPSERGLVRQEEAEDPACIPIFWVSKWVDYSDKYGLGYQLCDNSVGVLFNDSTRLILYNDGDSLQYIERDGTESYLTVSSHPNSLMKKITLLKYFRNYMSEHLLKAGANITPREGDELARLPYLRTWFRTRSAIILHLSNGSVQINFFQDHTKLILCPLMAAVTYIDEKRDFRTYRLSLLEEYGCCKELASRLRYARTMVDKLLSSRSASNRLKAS

[15] = molecular target: Bromodomain-containing protein 2 (Homo sapiens) (UniProt P25440); assay: Binding affinity to human partial length BRD2 bromodomain 1 isoform 1 (K71 to N194 residues) expressed in Escherichia coli BL21 cells assessed as residual binding level at 1 uM measured after 1 hr by quantitative PCR based BROMOscan assay relative to control; in short: as §1
[16] = molecular target: E3 ubiquitin-protein ligase TRIM33 (Homo sapiens) (UniProt Q9UPN9); assay: Binding affinity to human partial length TRIM33 (D882 to A1087 residues) expressed in Escherichia coli BL21 cells assessed as residual binding level at 1 uM measured after 1 hr by quantitative PCR based BROMOscan assay relative to control
E3 ubiquitin-protein ligase TRIM33 (Homo sapiens), sequence (Q9UPN9 whole entry, the tested form may be a part): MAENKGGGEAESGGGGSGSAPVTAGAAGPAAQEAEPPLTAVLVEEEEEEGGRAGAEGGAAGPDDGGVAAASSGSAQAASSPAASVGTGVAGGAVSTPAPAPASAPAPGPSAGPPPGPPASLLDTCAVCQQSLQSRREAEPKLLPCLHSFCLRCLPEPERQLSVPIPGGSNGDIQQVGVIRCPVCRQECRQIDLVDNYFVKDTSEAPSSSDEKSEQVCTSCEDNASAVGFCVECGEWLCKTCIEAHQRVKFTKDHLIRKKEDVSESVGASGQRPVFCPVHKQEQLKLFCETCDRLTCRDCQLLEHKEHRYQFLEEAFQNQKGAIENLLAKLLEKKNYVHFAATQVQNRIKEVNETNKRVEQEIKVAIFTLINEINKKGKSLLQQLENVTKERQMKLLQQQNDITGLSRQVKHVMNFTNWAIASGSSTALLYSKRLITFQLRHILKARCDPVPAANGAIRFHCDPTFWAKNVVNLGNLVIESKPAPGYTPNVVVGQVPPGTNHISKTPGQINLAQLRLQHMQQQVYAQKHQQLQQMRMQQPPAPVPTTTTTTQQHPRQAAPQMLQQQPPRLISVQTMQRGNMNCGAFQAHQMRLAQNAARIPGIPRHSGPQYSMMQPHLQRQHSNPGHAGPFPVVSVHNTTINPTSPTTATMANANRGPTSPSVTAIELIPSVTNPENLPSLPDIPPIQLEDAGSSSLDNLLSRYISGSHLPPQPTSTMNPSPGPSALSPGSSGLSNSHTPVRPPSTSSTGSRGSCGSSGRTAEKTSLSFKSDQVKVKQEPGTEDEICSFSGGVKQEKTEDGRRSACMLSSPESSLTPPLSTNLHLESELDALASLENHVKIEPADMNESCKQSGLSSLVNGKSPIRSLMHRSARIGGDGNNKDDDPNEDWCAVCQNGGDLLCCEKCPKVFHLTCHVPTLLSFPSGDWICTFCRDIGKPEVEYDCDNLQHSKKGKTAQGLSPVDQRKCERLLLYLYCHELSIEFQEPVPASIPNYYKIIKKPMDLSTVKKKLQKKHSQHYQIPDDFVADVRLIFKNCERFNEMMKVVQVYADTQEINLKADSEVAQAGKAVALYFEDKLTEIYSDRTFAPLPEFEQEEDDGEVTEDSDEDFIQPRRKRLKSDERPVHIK
In short: (§4)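 Bromodomain panel screen (32 bromodomains) run at 1 μM single concentration; primary binding reported as 'Percent Control', lower values meaning stronger interaction.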

MV4-11 [17] = assay: Induction of apoptosis in human MV4-11 cells assessed as increase in cleaved caspase-7 level after 24 hrs by Western blot analysis; assay type: functional, cell-based
In short: (§5)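 MV4-11 cells exposed to compound at the indicated doses for 24 h; lysates probed by Western blotting for the target protein, with GAPDH as loading control.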

[18] = Half life in ICR mouse at 10 mg/kg, po administered via gavage measured after 0.25 to 24 hrs by UPLC/MS analysis; assay type: ADME, organism-based; details: in vivo; in short: as §2
MV4-11 [19] = assay: Induction of apoptosis in human MV4-11 cells assessed as reduction in BCL-xL level after 24 hrs by Western blot analysis; assay type: functional, cell-based; in short: as §5
[20] = molecular target: Insulin-like growth factor 1 receptor (Homo sapiens) (UniProt P08069); assay: Inhibition of IGF1R (unknown origin) at 10 uM using poly (Glu, Tyr) 4:1 as substrate after 60 mins by ELISA
[21] = molecular target: Transcription intermediary factor 1-alpha (Homo sapiens) (UniProt O15164); assay: Binding affinity to human partial length TRIM24 (P790 to P977 residues) expressed in Escherichia coli BL21 cells assessed as residual binding level at 1 uM measured after 1 hr by quantitative PCR based BROMOscan assay relative to control; in short: as §4
Transcription intermediary factor 1-alpha (Homo sapiens), sequence (O15164 whole entry, the tested form may be a part): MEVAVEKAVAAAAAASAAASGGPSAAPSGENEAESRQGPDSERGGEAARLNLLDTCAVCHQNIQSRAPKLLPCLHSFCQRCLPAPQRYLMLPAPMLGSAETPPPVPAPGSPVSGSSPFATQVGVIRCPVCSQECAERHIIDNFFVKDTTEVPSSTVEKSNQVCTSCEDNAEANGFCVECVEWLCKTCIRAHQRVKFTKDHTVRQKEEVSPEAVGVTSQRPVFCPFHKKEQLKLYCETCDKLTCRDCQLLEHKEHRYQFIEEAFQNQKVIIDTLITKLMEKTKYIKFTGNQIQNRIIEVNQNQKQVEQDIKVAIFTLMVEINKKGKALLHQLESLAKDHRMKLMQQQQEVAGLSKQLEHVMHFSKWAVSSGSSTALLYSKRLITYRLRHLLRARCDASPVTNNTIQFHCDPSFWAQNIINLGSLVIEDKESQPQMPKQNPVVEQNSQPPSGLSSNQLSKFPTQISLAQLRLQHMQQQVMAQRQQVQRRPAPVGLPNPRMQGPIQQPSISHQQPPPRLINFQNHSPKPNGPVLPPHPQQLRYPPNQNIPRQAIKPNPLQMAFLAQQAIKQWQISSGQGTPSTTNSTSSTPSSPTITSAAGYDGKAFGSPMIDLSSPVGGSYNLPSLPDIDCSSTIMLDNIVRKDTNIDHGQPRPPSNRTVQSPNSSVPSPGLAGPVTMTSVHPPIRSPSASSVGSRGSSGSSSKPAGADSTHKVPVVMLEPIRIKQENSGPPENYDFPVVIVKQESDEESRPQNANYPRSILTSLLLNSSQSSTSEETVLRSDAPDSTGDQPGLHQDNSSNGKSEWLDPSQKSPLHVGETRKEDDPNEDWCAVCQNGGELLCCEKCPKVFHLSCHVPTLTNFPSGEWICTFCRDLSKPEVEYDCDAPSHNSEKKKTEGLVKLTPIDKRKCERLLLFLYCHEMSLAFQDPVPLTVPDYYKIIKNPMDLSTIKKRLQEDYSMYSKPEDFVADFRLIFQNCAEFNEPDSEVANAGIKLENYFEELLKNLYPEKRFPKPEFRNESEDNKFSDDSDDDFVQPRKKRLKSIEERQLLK

Compound: Cc1ccc(-n2nc(C(=O)N3C[C@@H](C)N[C@@H](C)C3)nc2-c2ccc3c(c2)N(C2CCCC2)[C@H](C)C(=O)N3C)cc1
- Activity [1]: 70 to 100%
- Activity [2]: 70 to 100%
- Activity (A549): Active
- Cmax [3]: 1900 ng/mL
- Activity (MV4-11 [4]): Dose-dependent effect
- inhibition at 20 min, 10 µM (CYP3A4): 23 to 28%
- Activity [5]: < 5%
- AUC(0-t) [6]: 80600 ng·h/mL
- Activity (RKO): Active
- half-life [7]: 6.6 h
- Activity [8]: Non-Toxic
- Activity [9]: < 5%
- AUC(0-t) [10]: 7380 ng·h/mL
- inhibition [11]: Active
- Tmax [12]: 0.5 h
- inhibition [13]: Active
- inhibition [14]: < 10%
- Activity [15]: < 5%
- Activity [16]: 70 to 100%
- Activity (MV4-11 [17]): Dose-dependent effect
- half-life [18]: 2.1 h
- Activity (MV4-11 [19]): Dose-dependent effect
- inhibition [20]: Active
- Activity [21]: 50 to 70%
